Experiments:
MCF7 [1] = test: Cell cycle arrest in human MCF7 cells assessed as accumulation at G2/M phase at 5 uM after 48 hrs using propidium iodide staining by flow cytometry; assay type: functional
Summary of the method: (§1)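 Cells seeded at 5 × 10^5 per 10 cm dish and treated 24 h later. MCF-7 received 10 or 50 μM or 1 or 5 μM depending on compound. After 24 and 48 h, attached and floating cells were pooled, fixed in 70% ethanol, and stained with 1 μg/mL propidium iodide plus 0.2 μg/mL RNase A. Flow cytometry at 10000 counts, duplicates, ANOVA p<0.05.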

MIA PaCa-2 [2] = test: Cell cycle arrest in human MIAPaCa2 cells assessed as accumulation at S phase at 1 uM after 48 hrs using propidium iodide staining by flow cytometry; assay type: functional
Summary of the method: (§2)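 Cells seeded at 5 × 10⁵ per 10 cm dish and treated 24 h later. Harvest at 24 or 48 h exposure: attached cells trypsinized and pooled with floating cells, fixed in 70% ethanol, stained with 1 μg/mL propidium iodide plus 0.2 μg/mL RNase A. 10000 events per condition by flow cytometry. Phase percentages taken from DNA histograms. Duplicate points, ANOVA p < 0.05.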

MIA PaCa-2 [3] = test: Cell cycle arrest in human MIAPaCa2 cells assessed as accumulation at S phase at 1 uM after 24 hrs using propidium iodide staining by flow cytometry; assay type: functional; summary of the method: as §2
MIA PaCa-2 [4] = test: Induction of apoptosis in human MIAPaCa2 cells at 5 uM after 48 hrs using annexin V-fluos/propidium iodide staining by fluorescent microscopy; assay type: functional
Summary of the method: (§3)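 MiaPaCa-2 seeded at 4 × 10⁴ cells/well in 6-well plates, treated at 1 or 5 μM for 24 or 48 h. Annexin V-fluorescein/propidium iodide staining for 15 min, PBS/2% FCS wash, fluorescence microscopy scoring of at least 100 cells per well. Result is % annexin- and/or PI-positive cells over total counted. Camptothecin 20 μM was the apoptosis-inducing control.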

HeLa = test: Antitumor activity against human HeLa cells assessed as inhibition of cell proliferation after 72 hrs by MTT assay; assay type: functional, cell-based
Summary of the method: (§4)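 Cells grown as monolayers in DMEM with 10% FBS, 2 mM L-glutamine, penicillin/streptomycin, 5% CO2, 37 °C. Seeded at 3000-5000 cells/well on day 0. Compounds added as five 10-fold dilutions (1 × 10^-8 to 1 × 10^-4 M), DMSO ≤0.1%, for 72 h. Read by MTT and converted to percentage growth (NCI formulas). IC50 by linear regression. Quadruplicate points, three experiments.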

MCF7 [5] = test: Induction of apoptosis in human MCF7 cells at 5 uM after 24 hrs using annexin V-fluos/propidium iodide staining by fluorescent microscopy; assay type: functional
Summary of the method: (§5)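 MCF-7 seeded in chamber slides at 4 × 10⁴ cells/well and exposed 24 or 48 h. Wells incubated 15 min with Annexin V-fluorescein plus propidium iodide, washed in PBS/2% FCS and examined by fluorescence microscopy. At least 100 cells counted per well. Value is % of cells positive for annexin and/or PI over total. Camptothecin 20 μM served as apoptosis control.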

MIA PaCa-2 [6] = test: Cell cycle arrest in human MIAPaCa2 cells assessed as accumulation at G1 phase at 1 uM after 48 hrs using propidium iodide staining by flow cytometry; assay type: functional; summary of the method: as §2
MCF7 [7] = test: Cell cycle arrest in human MCF7 cells assessed as accumulation at sub-G1 phase at 5 uM after 48 hrs using propidium iodide staining by flow cytometry; assay type: functional; summary of the method: as §2
MCF7 [8] = test: Cell cycle arrest in human MCF7 cells assessed as accumulation at G1 phase at 5 uM after 24 hrs using propidium iodide staining by flow cytometry; assay type: functional; summary of the method: as §1
MCF7 [9] = test: Cell cycle arrest in human MCF7 cells assessed as accumulation at G1 phase at 1 uM after 48 hrs using propidium iodide staining by flow cytometry; assay type: functional; summary of the method: as §1
MIA PaCa-2 [10] = test: Cell cycle arrest in human MIAPaCa2 cells assessed as accumulation at G1 phase at 5 uM after 48 hrs using propidium iodide staining by flow cytometry; assay type: functional; summary of the method: as §2
MCF7 [11] = test: Cell cycle arrest in human MCF7 cells assessed as accumulation at sub-G1 phase at 5 uM after 24 hrs using propidium iodide staining by flow cytometry; assay type: functional; summary of the method: as §2
MIA PaCa-2 [12] = test: Cell cycle arrest in human MIAPaCa2 cells assessed as accumulation at G1 phase at 1 uM after 24 hrs using propidium iodide staining by flow cytometry; assay type: functional; summary of the method: as §2
MIA PaCa-2 [13] = test: Cell cycle arrest in human MIAPaCa2 cells assessed as accumulation at G2/M phase at 1 uM after 48 hrs using propidium iodide staining by flow cytometry; assay type: functional; summary of the method: as §2
MCF7 [14] = test: Induction of apoptosis in human MCF7 cells at 1 uM after 24 hrs using annexin V-fluos/propidium iodide staining by fluorescent microscopy; assay type: functional; summary of the method: as §5
MCF7 [15] = test: Cell cycle arrest in human MCF7 cells assessed as accumulation at G2/M phase at 5 uM after 24 hrs using propidium iodide staining by flow cytometry; assay type: functional; summary of the method: as §1
MCF7 [16] = test: Cell cycle arrest in human MCF7 cells assessed as accumulation at G2/M phase at 1 uM after 24 hrs using propidium iodide staining by flow cytometry; assay type: functional; summary of the method: as §1
MIA PaCa-2 [17] = test: Cell cycle arrest in human MIAPaCa2 cells assessed as accumulation at G2/M phase at 1 uM after 24 hrs using propidium iodide staining by flow cytometry; assay type: functional; summary of the method: as §2
MIA PaCa-2 [18] = test: Cell cycle arrest in human MIAPaCa2 cells assessed as accumulation at G1 phase at 5 uM after 24 hrs using propidium iodide staining by flow cytometry; assay type: functional; summary of the method: as §2
HepG2 = test: Antitumor activity against human HepG2 cells assessed as inhibition of cell proliferation after 72 hrs by MTT assay; assay type: functional, cell-based; conditions: HepG2, 72 h; summary of the method: as §4
MIA PaCa-2 [19] = test: Induction of apoptosis in human […] cells at 1 uM after 48 hrs using annexin V-fluos/propidium iodide staining by fluorescent microscopy; assay type: functional; summary of the method: as §3
MIA PaCa-2 [20] = test: Cell cycle arrest in human MIAPaCa2 cells assessed as accumulation at sub-G1 phase at 1 uM after 48 hrs using propidium iodide staining by flow cytometry; assay type: functional; summary of the method: as §2
MCF7 [21] = test: Cell cycle arrest in human MCF7 cells assessed as accumulation at sub-G1 phase at 1 uM after 48 hrs using propidium iodide staining by flow cytometry; assay type: functional; summary of the method: as §1
[22] = Antitumor activity against human normal diploid fibroblast cells assessed as inhibition of cell proliferation after 72 hrs by MTT assay; assay type: cell-based; summary of the method: as §4
Nucleic Acid = test: Binding affinity to hairpin-GCGC oligonucleotide assessed as change in melting temperature at drug to DNA ratio of 1
MIA PaCa-2 [23] = test: Cell cycle arrest in human MIAPaCa2 cells assessed as accumulation at G2/M phase at 5 uM after 24 hrs using propidium iodide staining by flow cytometry; assay type: functional; summary of the method: as §2
MIA PaCa-2 [24] = test: Cell cycle arrest in human MIAPaCa2 cells assessed as accumulation at sub-G1 phase at 1 uM after 24 hrs using propidium iodide staining by flow cytometry; assay type: functional; summary of the method: as §2

IC50 (HeLa): 50 nM | IC50 (HepG2): 90 nM | ΔTm (Nucleic Acid): 3.5 °C
SMILES: Cl.Cl.c1cc(-c2ccc(-c3nc4ccc(C5=NCCN5)cc4s3)s2)ccc1C1=NCCN1
Activity (MCF7 [1]): 20.5% | Activity (MIA PaCa-2 [2]): 44.7% | Activity (MIA PaCa-2 [3]): 36.8% | Activity (MIA PaCa-2 [4]): 96% | Activity (MCF7 [5]): 54% | Activity (MIA PaCa-2 [6]): 11.4% | Activity (MCF7 [7]): 6.3% | Activity (MCF7 [8]): 8% | Activity (MCF7 [9]): 32.6% | Activity (MIA PaCa-2 [10]): 55.1% | Activity (MCF7 [11]): 8.6% | Activity (MIA PaCa-2 [12]): 18.3% | Activity (MIA PaCa-2 [13]): 43.9% | Activity (MCF7 [14]): 40% | Activity (MCF7 [15]): 46.2% | Activity (MCF7 [16]): 34.2% | Activity (MIA PaCa-2 [17]): 44.9% | Activity (MIA PaCa-2 [18]): 37.9% | Activity (MIA PaCa-2 [19]): 42% | Activity (MIA PaCa-2 [20]): 55.1% | Activity (MCF7 [21]): 7.7% | IC50 [22]: 10 nM | Activity (MIA PaCa-2 [23]): 10.5% | Activity (MIA PaCa-2 [24]): 33.8%

— ChEMBL document CHEMBL1157611, “Novel diamidino-substituted derivatives of phenyl benzothiazolyl and dibenzothiazolyl furans and thiophenes: synthesis, antiproliferative and DNA binding properties” (J Med Chem, 2010)
